According to paper PMC2800230 (Nucleic Acids Research, 2009):
“Also recorded” adds a separate entry of the source. The star is where a group is joined. Biotin = O=C1N[C@H]2[C@H](CS[C@H]2CCCCC(=O)*)N1; Ahx = NCCCCCC(=O)O

Legend:
RAD51 = conditions: in contrast to BRC4; ref [20],[21],[39]; cited from earlier work
RAD51-dsDNA filament = assay: EMSA of RAD51 nucleoprotein filament formation on dsDNA; type: biochemical, human; conditions: RAD51 2 µM, result in words
Procedure, shortened: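 Untagged RAD51 (2 µM) was pre-incubated with BRC peptides at stated µM concentrations for 10 min on ice. Complexes were resolved on 0.5% agarose in TAE (50 mA, 4 h, 4°C) and phosphorimaged.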

mCherry-RAD51^WT = assay: Bio-BRC4 pull-down from DT40 whole-cell extract: mCherry-RAD51^WT; type: binding, human; conditions: lysates of untreated DT40 cells; streptavidin magnetic beads; western blot
Procedure, shortened: (§1)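 Lysates from untreated Rad51−/− DT40 cells (no doxycycline) expressing mCherry-tagged wild-type or mutant human RAD51 alongside wild-type HsRAD51Tet off were incubated with BRC4 peptide. The peptide carried an N-terminal biotin on a 6-aminohexanoic acid spacer and a C-terminal amide, was HPLC-purified to 95%, and was bound to streptavidin-coated magnetic beads. Captured RAD51 species were detected by SDS–PAGE and immunoblotting.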

[1] = system: mCherry-RAD51 RAD51^LL-EE; assay: Bio-BRC4 pull-down from DT40 whole-cell extract: mCherry-RAD51^LL-EE; type: binding, human; conditions: lysates of untreated DT40 cells also expressing HsRAD51^Tet off; western blot
Procedure, shortened: as §1

[2] = system: mCherry-RAD51 RAD51^LLRR-EEAA; assay: Bio-BRC4 pull-down from DT40 whole-cell extract: mCherry-RAD51^LLRR-EEAA; type: binding, human; conditions: lysates of untreated DT40 cells also expressing HsRAD51^Tet off; western blot
Procedure, shortened: as §1

BRC4–RAD51 interaction = type: binding, human; conditions: competitive ELISA; comparison in words
Procedure, shortened: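 Solid-phase BRC4 peptide was bound by recombinant full-length human RAD51 in solution. The RAD51 was thrombin-cleaved overnight at 22°C from GST-RAD51 expressed in E. coli BL21, then dialysed into PBS. Wild-type or mutant biotinylated BRC peptides were added as soluble competitors. Absorbance is given as mean percentage (SEM) of triplicates, normalised to the positive control without soluble inhibitor.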

[3] = biological target: T1, Recombinant full-length RAD51, cleaved from GST-RAD51 (human, UniProt Q06609 1-339); assay: ELISA
T1 sequence (looked up): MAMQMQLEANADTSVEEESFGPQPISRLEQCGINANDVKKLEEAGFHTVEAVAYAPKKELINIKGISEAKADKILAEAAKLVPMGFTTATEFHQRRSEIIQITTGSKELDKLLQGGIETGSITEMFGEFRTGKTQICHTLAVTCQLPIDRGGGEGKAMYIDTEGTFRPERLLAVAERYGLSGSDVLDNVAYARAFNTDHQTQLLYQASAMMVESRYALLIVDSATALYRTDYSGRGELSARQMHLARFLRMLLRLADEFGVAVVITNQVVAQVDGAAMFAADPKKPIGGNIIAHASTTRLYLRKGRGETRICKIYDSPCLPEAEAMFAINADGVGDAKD

RAD51 (WT) = biological target: T2, RAD51 (WT) (Homo sapiens, UniProt Q06609 1-339); assay: streptavidin-bead pull-down
T2 chain: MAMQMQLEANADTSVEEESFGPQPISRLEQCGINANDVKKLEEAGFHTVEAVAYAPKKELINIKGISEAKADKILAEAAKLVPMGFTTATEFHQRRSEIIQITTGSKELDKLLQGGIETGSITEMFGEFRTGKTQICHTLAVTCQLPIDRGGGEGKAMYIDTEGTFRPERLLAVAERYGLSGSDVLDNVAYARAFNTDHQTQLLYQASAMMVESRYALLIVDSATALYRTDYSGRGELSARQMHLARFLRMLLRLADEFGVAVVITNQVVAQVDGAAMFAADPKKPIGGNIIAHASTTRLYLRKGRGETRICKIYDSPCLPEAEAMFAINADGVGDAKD

RAD51 R250A = RAD51 R250A (Homo sapiens, UniProt Q06609 1-339, R250A); assay: streptavidin-bead pull-down
[4] = biological target: T3, Untagged recombinant RAD51 (human, UniProt Q06609 1-339); assay: native gel or EMSA
T3 sequence (looked up): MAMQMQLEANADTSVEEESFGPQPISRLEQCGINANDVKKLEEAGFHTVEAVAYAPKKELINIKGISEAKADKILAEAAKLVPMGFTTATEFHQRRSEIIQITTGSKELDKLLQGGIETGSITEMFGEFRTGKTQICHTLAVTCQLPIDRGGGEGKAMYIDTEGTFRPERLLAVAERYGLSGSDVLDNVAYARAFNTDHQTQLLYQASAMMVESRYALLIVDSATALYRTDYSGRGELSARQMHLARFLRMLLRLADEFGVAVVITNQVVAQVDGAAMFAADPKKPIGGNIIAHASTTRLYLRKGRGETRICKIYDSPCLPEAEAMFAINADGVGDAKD

## IENSALAFYTSCSRKTSVSQTSLLEAKKWLREGIF [BRC5]
RAD51
  affinity for RAD51 among the human BRC repeats: lowest affinity

## KEPTLLGFHTASGKKVKIAKESLDKVKNLFDEKEQ [BRC4]
RAD51-dsDNA filament
  inhibition of complex (filament) formation at higher concentrations: filament formation is prevented
mCherry-RAD51^WT
  pull-down of mCherry-RAD51^WT by Bio-BRC4: can also be pulled-down by Bio-BRC4
[1]
  pull-down of mCherry-RAD51^LL-EE by Bio-BRC4: defective in binding to Bio-BRC4
[2]
  pull-down of mCherry-RAD51^LLRR-EEAA by Bio-BRC4: defective in binding to Bio-BRC4

## KEPTLLGFHTASGKKVKVSQTSLLEAKKWLREGIF [BRC^45]
BRC4–RAD51 interaction
  potency at competing the BRC4–RAD51 interaction relative to another peptide: more potent than BRC4
RAD51-dsDNA filament
  inhibition of complex (filament) formation at higher concentrations: inhibits complex formation when present in higher amounts
  permissive (super-shift) and inhibitory behaviours in the EMSA: exhibits both behaviours; also recorded: Concentration dependent super-shift and subsequent inhibition of filament formation

B1: BRC4 peptide (human BRCA2 BRC repeat 4, 35-mer) (peptide)
peptide: KEPTLLGFHTASGKKVKIAKESLDKVKNLFDEKEQ
modifications: N-terminal biotin attached through a 6-aminohexanoic acid spacer; C-terminal amide
[3]
  binding result: binds

B2: 60-mer ssDNA (ssDNA)
DNA: TACTGCCATTCTGTATCGCTTATCGAGTAGTTACCTGCCTAGCATTGCCACTCATAGCCT
RAD51 (WT)
  binding result: binds
RAD51 R250A
  binding result: binds

B3: 60-mer dsDNA (dsDNA)
DNA 1: TACTGCCATTCTGTATCGCTTATCGAGTAGTTACCTGCCTAGCATTGCCACTCATAGCCT
DNA 2: AGGCTATGAGTGGCAATGCTAGGCAGGTAACTACTCGATAAGCGATACAGAATGGCAGTA
RAD51 (WT)
  binding result: binds
RAD51 R250A
  binding result: binds

B4: BRC^45 chimaeric peptide (N-terminal 17 residues of BRC4 and C-terminal 18 residues of BRC5) (peptide)
peptide: {Biotin-Ahx}-KEPTLLGFHTASGKKVKVSQTSLLEAKKWLREGIF-NH2
SMILES: CC[C@H](C)[C@H](NC(=O)CNC(=O)[C@H](CCC(=O)O)NC(=O)[C@H](CCCNC(=N)N)NC(=O)[C@H](CC(C)C)NC(=O)[C@H](Cc1c[nH]c2ccccc12)NC(=O)[C@H](CCCCN)NC(=O)[C@H](CCCCN)NC(=O)[C@H](C)NC(=O)[C@H](CCC(=O)O)NC(=O)[C@H](CC(C)C)NC(=O)[C@H](CC(C)C)NC(=O)[C@H](CO)NC(=O)[C@@H](NC(=O)[C@H](CCC(N)=O)NC(=O)[C@H](CO)NC(=O)[C@@H](NC(=O)[C@H](CCCCN)NC(=O)[C@@H](NC(=O)[C@H](CCCCN)NC(=O)[C@H](CCCCN)NC(=O)CNC(=O)[C@H](CO)NC(=O)[C@H](C)NC(=O)[C@@H](NC(=O)[C@H](Cc1c[nH]cn1)NC(=O)[C@H](Cc1ccccc1)NC(=O)CNC(=O)[C@H](CC(C)C)NC(=O)[C@H](CC(C)C)NC(=O)[C@@H](NC(=O)[C@@H]1CCCN1C(=O)[C@H](CCC(=O)O)NC(=O)[C@H](CCCCN)NC(=O)CCCCCNC(=O)CCCC[C@@H]1SC[C@@H]2NC(=O)N[C@@H]21)[C@@H](C)O)[C@@H](C)O)C(C)C)C(C)C)[C@@H](C)O)C(=O)N[C@@H](Cc1ccccc1)C(N)=O
[3]
  binding result: binds
[4]
  binding result: binds
